According to ChEMBL document CHEMBL4725347, “Discovery of a Monoiodo Aza-BODIPY Near-Infrared Photosensitizer: in vitro and in vivo Evaluation for Photodynamic Therapy” (J Med Chem, 2020):
The source made the active and inactive calls. The rule behind the calls is not given here.

Columns and labels:
HeLa [1] = test: Induction of apoptosis in human HeLa cells assessed as viable cells at 200 nM preincubated for 3 hrs followed by 54 J/cm2 light irradiation and measured after 24 hrs by Annexin-V-FITC/propidium iodide staining based flow cytometry (reference value: 90.74%); assay type: functional; details: light or radiation study, read-out: Activity
How it was run: (§1)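 HeLa cells in six-well plates were exposed to compound for 3 h, irradiated (λ > 590 nm), and incubated 24 h at 37 °C. Cells were then harvested, washed with PBS, and stained with annexin V-FITC/PI for 20 min at room temperature before immediate flow cytometry. Untreated, unirradiated cells served as control.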

[2] = Absorption property of the compound in PBS containing 1% Cremophor EL/1,2-propanediol (10:3, v:v) system assessed as absorption coefficient by UV-visible spectrophotometric method; assay type: physicochemical; details: buffer
How it was run: (§2)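 Electronic absorption spectra recorded by UV-visible spectrophotometry at room temperature. Solvents were chloroform, isopropanol, acetonitrile, DMF, and PBS buffer containing 1% Cremophor EL/1,2-propanediol (10:3, v:v). Chloroform data were referenced to the non-halogenated parent dye.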

HeLa [3] = test: Phototoxicity against human HeLa cells assessed as reduction in cell viability preincubated for 3 hrs followed by 54 J/cm2 light irradiation and measured after 24 hrs by MTT assay; assay type: functional, cell-based; details: light or radiation study
How it was run: (§3)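 PS formulated in PBS containing Cremophor EL/1,2-propanediol (10:3, v:v) after THF removal, filtered, with concentration confirmed by UV-Vis. Cells were grown in DMEM with 10% FBS and seeded at 3×10^3 per well overnight. They were incubated with PS for 3 h, irradiated at λ > 590 nm, kept 24 h at 37 °C, then given MTT (0.5 mg/mL, 4 h) with DMSO solubilization and A490 read-out.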

HeLa [4] = test: Antitumor activity against human HeLa cells xenografted in Balb/c nu/nu mouse assessed as tumor growth inhibition at 2 mg/kg, iv pretreated for 15 mins followed by 54 J/cm2 light irradiation for 10 mins and measured after 24 days; assay type: functional, organism-based
How it was run: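 Female Balb/c nu/nu mice with subcutaneous HeLa tumors (5×10^6 cells) reaching 80–100 mm³ on day 7 were randomized, n = 5 per group. Mice received 2 mg/kg by tail vein, or saline for controls. After 15 min the tumor was irradiated once with 54 J/cm² (75 W halogen lamp, >590 nm filter, 90 mW/cm², 10 min), unanaesthetized. Calipers every other day; V = 0.5×L×W²; body weight tracked.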

[5] = Photostability of the compound in PBS containing 1% Cremophor EL/1,2-propanediol (10:3, v:v) system assessed as compound degradation irradiated with 90 mW/cm2 light; assay type: physicochemical; details: buffer
[6] = Induction of singlet oxygen generation in isopropanol assessed as relative rate of DPBF degradation to MB at 1 uM irradiated with 90 mW/cm2 halogen light; assay type: functional
How it was run: (§4)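 Singlet oxygen generation measured with 1,3-diphenylisobenzofuran (DPBF) as scavenger. The decrease in DPBF absorbance at 411 nm was monitored over time during light irradiation, and the photodegradation rate was calculated.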

[7] = Drug uptake in human HeLa cells xenografted Balb/c nu/nu mouse heart at 2 mg/kg, iv measured after 3 hrs by fluorescence imaging analysis; assay type: ADME, organism-based; details: in vivo
How it was run: (§5)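 Female Balb/c nu/nu mice bore subcutaneous HeLa tumors (5×10^6 cells, right back) and received 2 mg/kg via tail vein. Living mice were imaged under isoflurane at time points (ex 680/em 720 nm, 1 s exposure). At set times mice were euthanized and heart, liver, spleen, lungs, kidneys and tumor imaged ex vivo; ROI quantified, mean ± SD, n = 3.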

HeLa [8] = test: Induction of apoptosis in human HeLa cells assessed as necrotic cells at 40 nM preincubated for 3 hrs followed by 54 J/cm2 light irradiation and measured after 24 hrs by Annexin-V-FITC/propidium iodide staining based flow cytometry (reference value: 2.8%); assay type: functional; how it was run: as §1
[9] = Induction of singlet oxygen generation in PBS containing 1% Cremophor EL/1,2-propanediol (10:3, v:v) system assessed as relative rate of DPBF degradation to MB at 1 uM irradiated with 90 mW/cm2 halogen light; assay type: functional; how it was run: as §4
[10] = Absorption property of the compound in chloroform assessed as hypsochromic shift by measuring maximum absorption wavelength by UV-visible spectrophotometric method; assay type: physicochemical; how it was run: as §2
MCF7 = test: Phototoxicity against human MCF7 cells assessed as reduction in cell viability preincubated for 3 hrs followed by 54 J/cm2 light irradiation and measured after 24 hrs by MTT assay; assay type: functional, cell-based; details: MCF7, light or radiation study; how it was run: as §3
[11] = Drug uptake in human HeLa cells xenografted Balb/c nu/nu mouse tumor at 2 mg/kg, iv measured after 3 hrs by fluorescence imaging analysis; assay type: ADME, organism-based, Neoplasm; details: in vivo; how it was run: as §5
HeLa [12] = test: Induction of apoptosis in human HeLa cells assessed as early apoptotic cells at 40 nM preincubated for 3 hrs followed by 54 J/cm2 light irradiation and measured after 24 hrs by Annexin-V-FITC/propidium iodide staining based flow cytometry (reference value: 0.54%); assay type: functional; how it was run: as §1
[13] = Photostability of the compound in acetonitrile assessed as compound degradation irradiated with 90 mW/cm2 light; assay type: physicochemical
[14] = Dark toxicity in human SW480 cells assessed as reduction in cell viability after 3 hrs by MTT assay; assay type: cell-based
SW480 = test: Phototoxicity against human SW480 cells assessed as reduction in cell viability preincubated for 3 hrs followed by 54 J/cm2 light irradiation and measured after 24 hrs by MTT assay; assay type: functional, cell-based; details: SW480, light or radiation study; how it was run: as §3
[15] = Photostability of the compound in isopropanol assessed as compound degradation irradiated with 90 mW/cm2 light; assay type: physicochemical
[16] = Drug uptake in human HeLa cells xenografted Balb/c nu/nu mouse spleen at 2 mg/kg, iv measured within 1 hr by fluorescence imaging analysis; assay type: ADME, organism-based; details: in vivo; how it was run: as §5
[17] = Dark toxicity in human MCF7 cells assessed as reduction in cell viability after 3 hrs by MTT assay; assay type: cell-based
HeLa [18] = test: Induction of apoptosis in human HeLa cells assessed as early apoptotic cells at 200 nM preincubated for 3 hrs followed by 54 J/cm2 light irradiation and measured after 24 hrs by Annexin-V-FITC/propidium iodide staining based flow cytometry (reference value: 0.54%); assay type: functional; how it was run: as §1
[19] = Absorption property of the compound in chloroform assessed as absorption coefficient by UV-visible spectrophotometric method; assay type: physicochemical; how it was run: as §2
[20] = Absorption property of the compound in isopropanol assessed as absorption coefficient by UV-visible spectrophotometric method; assay type: physicochemical; how it was run: as §2
[21] = Drug uptake in Balb/c nu/nu mouse xenografted with human HeLa cells at 2 mg/kg, iv measured over 10 hrs by fluorescence imaging analysis; assay type: ADME, organism-based; details: in vivo; how it was run: as §5
[22] = Drug uptake in endoplasmic reticulum of human HeLa cells at 5 uM incubated for 2 hrs under dark condition by ER tracker green dye based laser confocal microscopic analysis; assay type: ADME, subcellular
How it was run: (§6)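 HeLa cells adhered overnight on glass-bottom dishes and were loaded with 5 μM compound in the dark for 2 h. After PBS washes, cells were stained with Mito-Tracker Green FM 250 nM for 30 min, Lyso-Tracker Green 160 nM for 30 min, or ER-Tracker Green 2 μM for 45 min. Confocal imaging: trackers excited at 488 nm, collected 500–560 nm; compound excited at 633 nm, collected 650–740 nm.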

[23] = Drug uptake in lysosomes of human HeLa cells at 5 uM incubated for 2 hrs under dark condition by Lyso tracker green dye based laser confocal microscopic analysis; assay type: ADME, subcellular, Lysosome; how it was run: as §6

**Q.** Which viability at 0.2 µM (HeLa [1]) does the source give for `COc1ccc(C2=[N+]3C(=Nc4c(-c5ccccc5)cc(-c5ccc(OC)cc5)n4[B-]3(F)F)C(c3ccccc3)=C2I)cc1` here?
**A.** The viability at 0.2 µM was 8.15%.

**Q.** What about the Activity [2] of the same compound?
**A.** Its Activity is 34000 M⁻¹ cm⁻¹.

**Q.** What about the IC50 (HeLa [3]) of the same compound?
**A.** Its IC50 is 0.076 µM.

**Q.** And the TGI (HeLa [4])?
**A.** The TGI was “Active”.

**Q.** And the Stabilty [5]?
**A.** Its Stabilty is “Stable”.

**Q.** What about the fold change (FC) [6] of the same compound?
**A.** The fold change (FC) was 7.3.

**Q.** And the Drug uptake [7]?
**A.** The Drug uptake was “Active”.

**Q.** What about the Activity (HeLa [8]) of the same compound?
**A.** Its Activity is 1.73%.

**Q.** What about the fold change (FC) [9] of the same compound?
**A.** Its fold change (FC) is 2.4.

**Q.** And the Activity [10]?
**A.** The Activity was 678 nm.

**Q.** What about the IC50 (MCF7) of the same compound?
**A.** The IC50 was 0.1 µM.

**Q.** And the Drug uptake [11]?
**A.** The Drug uptake was “Active”.

**Q.** And the Activity (HeLa [12])?
**A.** Its Activity is 10.68%.

**Q.** What about the Stabilty [13] of the same compound?
**A.** Its Stabilty is “Stable”.

**Q.** What about the IC50 at 3 h [14] of the same compound?
**A.** The IC50 at 3 h was over 50 µM.

**Q.** What about the IC50 (SW480) of the same compound?
**A.** Its IC50 is 0.086 µM.

**Q.** What about the Stabilty [15] of the same compound?
**A.** Its Stabilty is “Stable”.

**Q.** What about the Drug uptake [16] of the same compound?
**A.** The Drug uptake was “Active”.

**Q.** And the IC50 at 3 h [17]?
**A.** The IC50 at 3 h was over 50 µM.

**Q.** And the Activity (HeLa [18])?
**A.** Its Activity is 81.04%.

**Q.** And the Activity [19]?
**A.** Its Activity is 97000 M⁻¹ cm⁻¹.

**Q.** What about the Activity [20] of the same compound?
**A.** Its Activity is 59300 M⁻¹ cm⁻¹.

**Q.** What about the Drug uptake [21] of the same compound?
**A.** Its Drug uptake is “Not Active”.

**Q.** And the Drug uptake [22]?
**A.** Its Drug uptake is “Active”.

**Q.** What about the Drug uptake [23] of the same compound?
**A.** Its Drug uptake is “Active”.
